Assay results: ChEMBL document CHEMBL5058577, “EUbOPEN Chemogenomics Library 2 (Multiplex)” (2022)

Tested on: Fibroblast
Assay: Multiplex assay against human fibroblast
Format: toxicity, cell-based
Outline: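 Four dyes were applied at seeding to live cells: Hoechst33342, BioTracker Green Microtubule Cytoskeleton Dye, MitoTracker Red and Annexin V Alexa Fluor 680. Imaging after compound addition used a CQ1 microscope at 37°C and 5% CO2. CellPathfinder machine-learning gating then sorted cells into Hoechst high-intensity objects or normal cells, normal cells into healthy, pyknosed or fragmented nuclei, and pyknosed cells into mitotic or apoptotic, with tubulin, mitochondrial-mass and membrane-permeability phenotypes given as per cents of healthy-nucleus cells.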

[1] = 12 h, 1 µM, compound concentration 1 uM, replicate 1
[2] = 12 h, 1 µM, compound concentration 1 uM, replicate 2
[3] = 12 h, 10 µM, compound concentration 10 uM, replicate 1
[4] = 12 h, 10 µM, compound concentration 10 uM, replicate 2
[5] = 24 h, 1 µM, compound concentration 1 uM, replicate 1
[6] = 24 h, 1 µM, compound concentration 1 uM, replicate 2
[7] = 24 h, 10 µM, compound concentration 10 uM, replicate 1
[8] = 24 h, 10 µM, compound concentration 10 uM, replicate 2
[9] = 48 h, 1 µM, compound concentration 1 uM, replicate 1
[10] = 48 h, 1 µM, compound concentration 1 uM, replicate 2
[11] = 48 h, 10 µM, compound concentration 10 uM, replicate 1
[12] = 48 h, 10 µM, compound concentration 10 uM, replicate 2

COc1cc2nc(N3CCN(C(=O)c4ccco4)CC3)nc(N)c2cc1OC.Cl [PRAZOSIN HYDROCHLORIDE]
Population Apoptotic (%) [1]: 38%
Population Fragmented Nuclei (%) [1]: 22%
Population Healthy Nuclei (%) [1]: 57%
Population Hoechst High Intensity Objects (%) [1]: 1%
Population Membrane Permeable-Phenotype (%) [1]: 1%
Population Mitochondria Different-Phenotype (%) [1]: 1%
Population Mitotic Cells (%) [1]: 61%
Population Normal (%) [1]: 98%
Population Pyknosed Nuclei (%) [1]: 19%
Population Tubulin-Different-Phenotype (%) [1]: 26%
Total Cell Count [1]: 174
Population Apoptotic (%) [2]: 49%
Population Fragmented Nuclei (%) [2]: 20%
Population Healthy Nuclei (%) [2]: 52%
Population Hoechst High Intensity Objects (%) [2]: 4%
Population Membrane Permeable-Phenotype (%) [2]: 5%
Population Mitochondria Different-Phenotype (%) [2]: 7%
Population Mitotic Cells (%) [2]: 50%
Population Normal (%) [2]: 95%
Population Pyknosed Nuclei (%) [2]: 27%
Population Tubulin-Different-Phenotype (%) [2]: 46%
Total Cell Count [2]: 194
Population Apoptotic (%) [3]: 44%
Population Fragmented Nuclei (%) [3]: 23%
Population Healthy Nuclei (%) [3]: 64%
Population Hoechst High Intensity Objects (%) [3]: 1%
Population Membrane Permeable-Phenotype (%) [3]: 0%
Population Mitochondria Different-Phenotype (%) [3]: 7%
Population Mitotic Cells (%) [3]: 56%
Population Normal (%) [3]: 98%
Population Pyknosed Nuclei (%) [3]: 12%
Population Tubulin-Different-Phenotype (%) [3]: 49%
Total Cell Count [3]: 198
Population Apoptotic (%) [4]: 31%
Population Fragmented Nuclei (%) [4]: 35%
Population Healthy Nuclei (%) [4]: 42%
Population Hoechst High Intensity Objects (%) [4]: 5%
Population Membrane Permeable-Phenotype (%) [4]: 9%
Population Mitochondria Different-Phenotype (%) [4]: 3%
Population Mitotic Cells (%) [4]: 68%
Population Normal (%) [4]: 94%
Population Pyknosed Nuclei (%) [4]: 21%
Population Tubulin-Different-Phenotype (%) [4]: 65%
Total Cell Count [4]: 155
Population Apoptotic (%) [5]: 50%
Population Fragmented Nuclei (%) [5]: 20%
Population Healthy Nuclei (%) [5]: 63%
Population Hoechst High Intensity Objects (%) [5]: 2%
Population Membrane Permeable-Phenotype (%) [5]: 0%
Population Mitochondria Different-Phenotype (%) [5]: 2%
Population Mitotic Cells (%) [5]: 50%
Population Normal (%) [5]: 97%
Population Pyknosed Nuclei (%) [5]: 15%
Population Tubulin-Different-Phenotype (%) [5]: 28%
Total Cell Count [5]: 181
Population Apoptotic (%) [6]: 45%
Population Healthy Nuclei (%) [6]: 57%
Population Hoechst High Intensity Objects (%) [6]: 7%
Population Membrane Permeable-Phenotype (%) [6]: 12%
Population Mitochondria Different-Phenotype (%) [6]: 3%
Population Mitotic Cells (%) [6]: 54%
Population Normal (%) [6]: 92%
Population Pyknosed Nuclei (%) [6]: 21%
Population Tubulin-Different-Phenotype (%) [6]: 58%
Total Cell Count [6]: 185
Population Apoptotic (%) [7]: 46%
Population Fragmented Nuclei (%) [7]: 23%
Population Healthy Nuclei (%) [7]: 69%
Population Hoechst High Intensity Objects (%) [7]: 3%
Population Membrane Permeable-Phenotype (%) [7]: 0%
Population Mitochondria Different-Phenotype (%) [7]: 6%
Population Mitotic Cells (%) [7]: 53%
Population Normal (%) [7]: 96%
Population Pyknosed Nuclei (%) [7]: 6%
Population Tubulin-Different-Phenotype (%) [7]: 45%
Total Cell Count [7]: 201
Population Apoptotic (%) [8]: 61%
Population Fragmented Nuclei (%) [8]: 35%
Population Healthy Nuclei (%) [8]: 49%
Population Hoechst High Intensity Objects (%) [8]: 7%
Population Membrane Permeable-Phenotype (%) [8]: 10%
Population Mitochondria Different-Phenotype (%) [8]: 11%
Population Mitotic Cells (%) [8]: 38%
Population Normal (%) [8]: 92%
Population Pyknosed Nuclei (%) [8]: 15%
Population Tubulin-Different-Phenotype (%) [8]: 73%
Total Cell Count [8]: 152
Population Apoptotic (%) [9]: 52%
Population Fragmented Nuclei (%) [9]: 24%
Population Healthy Nuclei (%) [9]: 62%
Population Hoechst High Intensity Objects (%) [9]: 3%
Population Membrane Permeable-Phenotype (%) [9]: 0%
Population Mitochondria Different-Phenotype (%) [9]: 1%
Population Mitotic Cells (%) [9]: 47%
Population Normal (%) [9]: 96%
Population Pyknosed Nuclei (%) [9]: 13%
Population Tubulin-Different-Phenotype (%) [9]: 22%
Total Cell Count [9]: 182
Population Apoptotic (%) [10]: 66%
Population Fragmented Nuclei (%) [10]: 29%
Population Healthy Nuclei (%) [10]: 56%
Population Membrane Permeable-Phenotype (%) [10]: 8%
Population Mitochondria Different-Phenotype (%) [10]: 6%
Population Mitotic Cells (%) [10]: 33%
Population Pyknosed Nuclei (%) [10]: 14%
Population Tubulin-Different-Phenotype (%) [10]: 57%
Total Cell Count [10]: 197
Population Apoptotic (%) [11]: 66%
Population Fragmented Nuclei (%) [11]: 25%
Population Healthy Nuclei (%) [11]: 68%
Population Hoechst High Intensity Objects (%) [11]: 1%
Population Membrane Permeable-Phenotype (%) [11]: 0%
Population Mitochondria Different-Phenotype (%) [11]: 4%
Population Mitotic Cells (%) [11]: 33%
Population Normal (%) [11]: 98%
Population Pyknosed Nuclei (%) [11]: 6%
Population Tubulin-Different-Phenotype (%) [11]: 32%
Total Cell Count [11]: 201
Population Apoptotic (%) [12]: 46%
Population Fragmented Nuclei (%) [12]: 42%
Population Healthy Nuclei (%) [12]: 49%
Population Hoechst High Intensity Objects (%) [12]: 5%
Population Membrane Permeable-Phenotype (%) [12]: 5%
Population Mitochondria Different-Phenotype (%) [12]: 5%
Population Mitotic Cells (%) [12]: 53%
Population Normal (%) [12]: 94%
Population Pyknosed Nuclei (%) [12]: 8%
Population Tubulin-Different-Phenotype (%) [12]: 48%
Total Cell Count [12]: 170

COCCCN1CCC(NC(=O)c2cc(Cl)c(N)c3c2OCC3)CC1 [PRUCALOPRIDE]
Population Apoptotic (%) [1]: 33%
Population Fragmented Nuclei (%) [1]: 20%
Population Healthy Nuclei (%) [1]: 62%
Population Hoechst High Intensity Objects (%) [1]: 3%
Population Membrane Permeable-Phenotype (%) [1]: 0%
Population Mitochondria Different-Phenotype (%) [1]: 3%
Population Mitotic Cells (%) [1]: 66%
Population Normal (%) [1]: 96%
Population Pyknosed Nuclei (%) [1]: 16%
Population Tubulin-Different-Phenotype (%) [1]: 30%
Total Cell Count [1]: 132
Population Apoptotic (%) [2]: 48%
Population Fragmented Nuclei (%) [2]: 31%
Population Healthy Nuclei (%) [2]: 48%
Population Hoechst High Intensity Objects (%) [2]: 4%
Population Membrane Permeable-Phenotype (%) [2]: 5%
Population Mitochondria Different-Phenotype (%) [2]: 8%
Population Mitotic Cells (%) [2]: 52%
Population Normal (%) [2]: 95%
Population Pyknosed Nuclei (%) [2]: 20%
Population Tubulin-Different-Phenotype (%) [2]: 51%
Total Cell Count [2]: 130
Population Apoptotic (%) [3]: 30%
Population Fragmented Nuclei (%) [3]: 12%
Population Healthy Nuclei (%) [3]: 66%
Population Hoechst High Intensity Objects (%) [3]: 0%
Population Membrane Permeable-Phenotype (%) [3]: 1%
Population Mitochondria Different-Phenotype (%) [3]: 7%
Population Mitotic Cells (%) [3]: 70%
Population Normal (%) [3]: 99%
Population Pyknosed Nuclei (%) [3]: 20%
Population Tubulin-Different-Phenotype (%) [3]: 31%
Total Cell Count [3]: 144
Population Apoptotic (%) [4]: 35%
Population Fragmented Nuclei (%) [4]: 28%
Population Healthy Nuclei (%) [4]: 46%
Population Hoechst High Intensity Objects (%) [4]: 11%
Population Membrane Permeable-Phenotype (%) [4]: 7%
Population Mitochondria Different-Phenotype (%) [4]: 3%
Population Mitotic Cells (%) [4]: 64%
Population Normal (%) [4]: 88%
Population Pyknosed Nuclei (%) [4]: 25%
Population Tubulin-Different-Phenotype (%) [4]: 55%
Total Cell Count [4]: 153
Population Apoptotic (%) [5]: 48%
Population Fragmented Nuclei (%) [5]: 20%
Population Healthy Nuclei (%) [5]: 57%
Population Hoechst High Intensity Objects (%) [5]: 2%
Population Membrane Permeable-Phenotype (%) [5]: 0%
Population Mitochondria Different-Phenotype (%) [5]: 3%
Population Mitotic Cells (%) [5]: 51%
Population Normal (%) [5]: 97%
Population Pyknosed Nuclei (%) [5]: 21%
Population Tubulin-Different-Phenotype (%) [5]: 25%
Total Cell Count [5]: 136
Population Apoptotic (%) [6]: 72%
Population Fragmented Nuclei (%) [6]: 36%
Population Healthy Nuclei (%) [6]: 49%
Population Hoechst High Intensity Objects (%) [6]: 7%
Population Membrane Permeable-Phenotype (%) [6]: 7%
Population Mitochondria Different-Phenotype (%) [6]: 4%
Population Mitotic Cells (%) [6]: 27%
Population Normal (%) [6]: 92%
Population Pyknosed Nuclei (%) [6]: 14%
Population Tubulin-Different-Phenotype (%) [6]: 50%
Total Cell Count [6]: 138
Population Apoptotic (%) [7]: 63%
Population Fragmented Nuclei (%) [7]: 10%
Population Healthy Nuclei (%) [7]: 74%
Population Hoechst High Intensity Objects (%) [7]: 6%
Population Membrane Permeable-Phenotype (%) [7]: 1%
Population Mitochondria Different-Phenotype (%) [7]: 6%
Population Mitotic Cells (%) [7]: 36%
Population Normal (%) [7]: 93%
Population Pyknosed Nuclei (%) [7]: 15%
Population Tubulin-Different-Phenotype (%) [7]: 30%
Total Cell Count [7]: 128
Population Apoptotic (%) [8]: 30%
Population Fragmented Nuclei (%) [8]: 24%
Population Healthy Nuclei (%) [8]: 57%
Population Hoechst High Intensity Objects (%) [8]: 5%
Population Membrane Permeable-Phenotype (%) [8]: 11%
Population Mitochondria Different-Phenotype (%) [8]: 3%
Population Mitotic Cells (%) [8]: 69%
Population Normal (%) [8]: 94%
Population Pyknosed Nuclei (%) [8]: 18%
Population Tubulin-Different-Phenotype (%) [8]: 56%
Total Cell Count [8]: 148
Population Apoptotic (%) [9]: 50%
Population Fragmented Nuclei (%) [9]: 25%
Population Healthy Nuclei (%) [9]: 60%
Population Hoechst High Intensity Objects (%) [9]: 4%
Population Membrane Permeable-Phenotype (%) [9]: 2%
Population Mitochondria Different-Phenotype (%) [9]: 3%
Population Mitotic Cells (%) [9]: 50%
Population Normal (%) [9]: 95%
Population Pyknosed Nuclei (%) [9]: 14%
Population Tubulin-Different-Phenotype (%) [9]: 38%
Total Cell Count [9]: 146
Population Fragmented Nuclei (%) [10]: 36%
Population Healthy Nuclei (%) [10]: 49%
Population Hoechst High Intensity Objects (%) [10]: 2%
Population Membrane Permeable-Phenotype (%) [10]: 3%
Population Mitochondria Different-Phenotype (%) [10]: 6%
Population Normal (%) [10]: 97%
Population Pyknosed Nuclei (%) [10]: 13%
Population Tubulin-Different-Phenotype (%) [10]: 53%
Total Cell Count [10]: 132
Population Apoptotic (%) [11]: 64%
Population Fragmented Nuclei (%) [11]: 22%
Population Healthy Nuclei (%) [11]: 66%
Population Hoechst High Intensity Objects (%) [11]: 2%
Population Membrane Permeable-Phenotype (%) [11]: 1%
Population Mitochondria Different-Phenotype (%) [11]: 6%
Population Mitotic Cells (%) [11]: 35%
Population Normal (%) [11]: 97%
Population Pyknosed Nuclei (%) [11]: 10%
Population Tubulin-Different-Phenotype (%) [11]: 38%
Total Cell Count [11]: 136
Population Apoptotic (%) [12]: 62%
Population Fragmented Nuclei (%) [12]: 34%
Population Healthy Nuclei (%) [12]: 48%
Population Hoechst High Intensity Objects (%) [12]: 6%
Population Membrane Permeable-Phenotype (%) [12]: 7%
Population Mitochondria Different-Phenotype (%) [12]: 7%
Population Mitotic Cells (%) [12]: 37%
Population Normal (%) [12]: 93%
Population Pyknosed Nuclei (%) [12]: 17%
Population Tubulin-Different-Phenotype (%) [12]: 57%
Total Cell Count [12]: 146
